Data taken from ChEMBL document CHEMBL3627667, “Novel halogenated 3-deazapurine, 7-deazapurine and alkylated 9-deazapurine derivatives of L-ascorbic or imino-L-ascorbic acid: Synthesis, antitumour and antiviral activity evaluations” (Eur J Med Chem, 2015).

Assays:
[1] = Cytotoxicity against human HEL cells assessed as alteration in cell morphology incubated for 3 days by microscopy; type: cell-based
How it was run: (§1)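 MCC is the compound concentration causing a microscopically visible alteration of cell morphology in the cultures used for the antiviral assays.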

[2] = tested on: Mammalian orthoreovirus 1; assay: Antiviral activity against Reovirus 1 expressed in African green monkey Vero cells assessed as reduction in cytopathogenicity; type: functional, cell-based; conditions: Mammalian orthoreovirus 1, Vero
How it was run: (§2)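 Confluent Vero monolayers were inoculated with 100 CCID50 of virus in the presence of 5-fold serial compound dilutions. Cytopathicity was scored once it was complete in untreated infected controls. EC50 is the concentration giving 50% reduction of virus-induced cytopathogenicity.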

Human betaherpesvirus 5 [3] = assay: Antiviral activity against Human cytomegalovirus AD169 expressed in HEL cells assessed as reduction in plaque formation incubated for 7 days by Giemsa stain based microscopy; type: functional, organism-based; conditions: Human betaherpesvirus 5, AD169, HEL, 168 h
How it was run: (§3)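 Confluent HEL fibroblasts were infected at 100 PFU per well. After 2 h, residual virus was removed and compound-containing medium added, in duplicate. After 7 days at 37 °C, cells were ethanol-fixed, Giemsa-stained and examined microscopically. EC50 was read from graphic plots of % cytopathogenicity versus concentration.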

HeLa [4] = assay: Antiproliferative activity against human HeLa cells incubated for 72 hrs by MTT assay; type: functional, cell-based
How it was run: (§4)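 Cells seeded at 5000 per well on day 0. Test agents added in five 10-fold dilutions (0.01–100 μM) for a further 72 h, with DMSO ≤0.1% as solvent control. Growth was read by MTT and absorbance converted to percentage growth against untreated cells on the same plate. IC50 came from linear regression on dose–response curves. Quadruplicate points, three independent experiments.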

Human betaherpesvirus 5 [5] = assay: Antiviral activity against Human cytomegalovirus Davis expressed in HEL cells assessed as reduction in plaque formation incubated for 7 days by Giemsa stain based microscopy; type: functional, organism-based; conditions: Human betaherpesvirus 5, Davis, 168 h; how it was run: as §3
HepG2 = assay: Antiproliferative activity against human HepG2 cells incubated for 72 hrs by MTT assay; type: functional, cell-based; how it was run: as §4
Human respirovirus 3 = assay: Antiviral activity against Parainfluenza virus 3 expressed in African green monkey Vero cells assessed as reduction in cytopathogenicity; type: functional, organism-based; conditions: Human respirovirus 3, Vero; how it was run: as §2
HEL = assay: Cytotoxicity against human HEL cells assessed as cell growth reduction incubated for 3 days; type: cell-based; conditions: 72 h
How it was run: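 HEL cells were seeded at 5 × 10^3 per well and allowed to proliferate for 24 h before compound-containing medium was added. After 3 days at 37 °C, cells were counted with a Coulter counter. CC50 (50% reduction of proliferation versus untreated controls) was estimated from graphic plots.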

Coxsackievirus B4 = assay: Antiviral activity against Coxsackievirus B4 expressed in African green monkey Vero cells assessed as reduction in cytopathogenicity; type: functional, organism-based; conditions: Enterovirus B; how it was run: as §2
Punta Toro virus = assay: Antiviral activity against Punta Toro virus expressed in African green monkey Vero cells assessed as reduction in cytopathogenicity; type: functional, organism-based; how it was run: as §2
SW-620 = assay: Antiproliferative activity against human SW620 cells incubated for 72 hrs by MTT assay; type: functional, cell-based; how it was run: as §4
[6] = Cytotoxicity against African green monkey Vero cells assessed as alteration in cell morphology by microscopy; type: cell-based; conditions: chlorocebus sabaeus; how it was run: as §1
Sindbis virus = assay: Antiviral activity against Sindbis virus expressed in African green monkey Vero cells assessed as reduction in cytopathogenicity; type: functional, organism-based; how it was run: as §2
[7] = Antiproliferative activity against human MIAPaCa2 cells incubated for 72 hrs by MTT assay; type: functional, cell-based, MIA PaCa-2; how it was run: as §4
HeLa [8] = assay: Cytotoxicity against human HeLa cells assessed as cell growth reduction incubated for 3 days; type: cell-based; conditions: 72 h
[9] = Antiproliferative activity against mouse L1210/0 cells incubated for 72 hrs by MTT assay; type: functional, cell-based; how it was run: as §4
[10] = Antiproliferative activity against human CEM/0 cells incubated for 72 hrs by MTT assay; type: functional, cell-based, CCRF-CEM; how it was run: as §4
Human alphaherpesvirus 3 [11] = assay: Antiviral activity against thymidine kinase deficient Varicella zoster virus 07-1 expressed in HEL cells assessed as reduction in plaque formation incubated for 5 days; type: functional, organism-based; conditions: Human alphaherpesvirus 3, 07-1, HEL, 120 h
How it was run: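 Confluent HEL cells in 96-well plates inoculated with TK-deficient VZV strain 07-1 at 20 PFU per well; residual virus removed after 2 h, then varying compound concentrations added in duplicate. EC50 = concentration reducing viral plaque formation by 50% versus untreated controls after 5 days.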

Human alphaherpesvirus 3 [12] = assay: Antiviral activity against Varicella zoster virus Oka expressed in HEL cells assessed as reduction in plaque formation incubated for 5 days; type: functional, organism-based; conditions: Human alphaherpesvirus 3, Oka, 120 h
How it was run: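 Confluent HEL cells were inoculated at 20 PFU per well of VZV. Residual virus was removed after 2 h, then compound dilutions were added in duplicate. EC50 is the concentration reducing plaque formation by 50% versus untreated controls after 5 days.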

| Structure (SMILES) | IC50 (HeLa [4]; Homo sapiens, HeLa, 72 h) [µM] | IC50 (HepG2; Homo sapiens, HepG2, 72 h) [µM] | IC50 (SW-620; Homo sapiens, SW-620, 72 h) [µM] | IC50 ([7]; Homo sapiens, MIA PaCa-2, 72 h) [µM] | IC50 ([9]; Mus musculus, L1210/0, 72 h) [µM] | IC50 ([10]; Homo sapiens, CCRF-CEM, 72 h) [µM] | other results |
| --- | --- | --- | --- | --- | --- | --- | --- |
| O=C1O/C(=C\Cn2cnc3c(F)nc(F)c(Cl)c32)C(OCc2ccccc2)=C1OCc1ccccc1 | > 100 | > 100 | 55 | 78 |  |  | MCC at 72 h [1]: > 100 µM; EC50 [2]: > 20 µM; EC50 (Human betaherpesvirus 5 [3]): 44.7 µM; EC50 (Human betaherpesvirus 5 [5]): 44.7 µM; EC50 (Human respirovirus 3): > 20 µM; CC50 (HEL): ≥ 100 µM; EC50 (Coxsackievirus B4): 14.5 µM; EC50 (Punta Toro virus): 12 µM; MCC [6]: ≥ 20 µM; EC50 (Sindbis virus): > 20 µM; Activity (HeLa [8]): Non-toxic |
| NC(=O)c1ncn([C@@H]2O[C@H](CO)[C@@H](O)[C@H]2O)n1 [RIBAVIRIN] |  |  |  |  |  |  | EC50 [2]: > 250 µM; EC50 (Human respirovirus 3): 73.5 µM; EC50 (Coxsackievirus B4): > 250 µM; MCC [6]: > 250 µM; EC50 (Sindbis virus): > 250 µM |
| O=C1O/C(=C\Cn2cnc3ccn(C/C=C4\OC(=O)C(OCc5ccccc5)=C4OCc4ccccc4)c3c2=O)C(OCc2ccccc2)=C1OCc1ccccc1 | 5.6 | > 100 | 47.2 | 26.2 | 4.5 | 19 | EC50 [2]: > 20 µM; EC50 (Human respirovirus 3): > 20 µM; EC50 (Coxsackievirus B4): > 20 µM; EC50 (Punta Toro virus): 6.7 µM; MCC [6]: ≥ 20 µM; EC50 (Sindbis virus): > 20 µM; EC50 (Human alphaherpesvirus 3 [11]): 7.6 µM; EC50 (Human alphaherpesvirus 3 [12]): 13.8 µM |
| Nc1ccn(C[C@@H](CO)OCP(=O)(O)O)c(=O)n1 [CIDOFOVIR] |  |  |  |  |  |  | MCC at 72 h [1]: > 300 µM; EC50 (Human betaherpesvirus 5 [3]): 0.61 µM; EC50 (Human betaherpesvirus 5 [5]): 0.51 µM; CC50 (HEL): 153 µM |
| O=C1NC(O)(CCn2cnc3ccn(CCC4(O)NC(=O)C(OCc5ccccc5)=C4OCc4ccccc4)c3c2=O)C(OCc2ccccc2)=C1OCc1ccccc1 (stereo in doubt; 18) | 17 | > 100 |  | 5.7 | 4.4 |  | IC50 (SW-620; sw-620): 69.9 µM; IC50 ([10]; ccrf-cem): 15 µM |
| O=C1O/C(=C\Cn2cnc3c(Cl)c(F)nc(F)c32)C(O)=C1O (mixture of isomers) | > 100 | > 100 | > 100 | > 100 |  |  |  |
| COc1nc(OC)c2c(ccn2CCC2(O)NC(=O)C(OCc3ccccc3)=C2OCc2ccccc2)n1 (configuration not stated) |  | > 100 |  |  |  | 87 |  |
| Nc1nc(O)c2ncn(COC(CO)CO)c2n1 [GANCICLOVIR] |  |  |  |  |  |  | MCC at 72 h [1]: > 350 µM; EC50 (Human betaherpesvirus 5 [3]): 6.12 µM; EC50 (Human betaherpesvirus 5 [5]): 4.72 µM; CC50 (HEL): 328 µM |
| O=C1NC(O)(CCn2cnc3cncc(Br)c32)C(OCc2ccccc2)=C1OCc1ccccc1 (configuration not stated) | 77 | 66.5 | > 100 | 48.7 | 50 | 25 |  |
| O=C1NC(O)(CCn2cnc3cc[nH]c3c2=O)C(OCc2ccccc2)=C1OCc1ccccc1 (configuration not stated) | 92 | > 100 | 90.7 | 36.6 | 107 | 87 |  |
| O=C1NC(O)(/C=C\n2cc(I)c3c(Cl)ncnc32)C(OCc2ccccc2)=C1OCc1ccccc1 (configuration not stated) | > 250 | 32.4 | 46.9 | 22.6 | > 250 | > 250 |  |
| O=C1O/C(=C\Cn2cc(I)c3c(Cl)ncnc32)C(OCc2ccccc2)=C1OCc1ccccc1 (mixture of isomers) | 65 | > 100 | > 100 | 33.3 | 128 | > 250 |  |
| Nc1ncnc2c1ncn2C[C@H](O)CO [(S)-DHPA] |  |  |  |  |  |  | EC50 [2]: > 250 µM; EC50 (Human respirovirus 3): > 250 µM; EC50 (Coxsackievirus B4): > 250 µM; EC50 (Punta Toro virus): > 250 µM; MCC [6]: > 250 µM; EC50 (Sindbis virus): > 250 µM |
| O=C1O/C(=C\Cn2cnc3cncc(Br)c32)C(OCc2ccccc2)=C1OCc1ccccc1 (mixture of isomers) | 15 | 46.9 | 32.9 | 22.6 | 6.8 | 5.7 |  |
| COc1nc(OC)c2c(ccn2C/C=C2\OC(=O)C(OCc3ccccc3)=C2OCc2ccccc2)n1 (mixture of isomers) | 12 | > 100 | 47.1 | 33.9 | 4.7 | 4.1 | MCC at 72 h [1]: ≥ 20 µM; EC50 (Human betaherpesvirus 5 [3]): 4.99 µM; EC50 (Human betaherpesvirus 5 [5]): 1.99 µM; CC50 (HEL): 36.6 µM |
| O=C1NC(O)(CCn2cnc3ccnc(Cl)c32)C(OCc2ccccc2)=C1OCc1ccccc1 (configuration not stated) | 21 | > 100 | > 100 | 60 |  |  |  |
| O=C1O/C(=C\Cn2cnc3ccnc(Cl)c32)C(OCc2ccccc2)=C1OCc1ccccc1 (mixture of isomers) | > 100 | > 100 | > 100 | > 100 |  |  |  |
| O=C1NC(O)(CCn2cnc3ccn(CCC4(O)NC(=O)C(OCc5ccccc5)=C4OCc4ccccc4)c3c2=O)C(OCc2ccccc2)=C1OCc1ccccc1 (stereo in doubt; 19) |  |  |  |  |  |  | IC50 (HeLa [4]; hela): 18 µM; IC50 (HepG2; hepg2): 52 µM; IC50 ([9]; l1210/0): 7.6 µM; IC50 (SW-620; sw-620): 30.5 µM; IC50 ([10]; ccrf-cem): 4.9 µM; IC50 ([7]; mia paca-2): 4.4 µM |
| Nc1nc(F)c(Cl)c2c1ncn2CCC1(O)NC(=O)C(OCc2ccccc2)=C1OCc1ccccc1 (configuration not stated) | 39 | > 100 | 59 | > 100 |  |  |  |
| O=C1O/C(=C\Cn2cnc3cc[nH]c3c2=O)C(OCc2ccccc2)=C1OCc1ccccc1 | 27 | > 100 | > 100 | > 100 | 28 | 16 |  |
| O=c1[nH]cc(F)c(=O)[nH]1 [FLUOROURACIL] | 66.5 | 55.2 | 0.79 |  |  |  |  |
